Test results published in ChEMBL document CHEMBL1126849, “Synthesis of A-ring fluorinated derivatives of (17 alpha,20E/Z)-[125I]iodovinylestradiols: effect on receptor binding and receptor-mediated target tissue uptake” (J Med Chem, 1993).

Experiments:
Rattus norvegicus [1] = test: Biodistribution in fat of immature female rat after 1 hr administration of 3 micro Ci (111 kBq) in the absence of 60 microg estradiol; format: ADME, organism-based, Adipose tissue; conditions: in vivo
How it was run: (§1)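 Immature female Long Evans rats (21–24 days, 45–70 g), unanesthetized in retention cages, given 3 µCi (111 kBq) 125I-labeled steroid i.v. via lateral tail vein. Vehicle was ethanol diluted in saline containing 1% Tween-80, giving 9% ethanol final. The blocking group received 60 µg unlabeled estradiol co-injected. Rats were killed under ether by axillary bleeding, and tissues were KCl-washed and gamma-counted. Data are %ID/g, mean ± SE, n=3–5.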

Rattus norvegicus [2] = test: Biodistribution in lungs of immature female rat after 12 hour administration of 3 micro Ci (111 kBq) in the absence of 60 microg estradiol; format: ADME, organism-based, Lung; conditions: in vivo
How it was run: (§2)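 Immature female Long Evans rats (21–24 days, 45–70 g), three to five per group, given 125I-labeled steroid (3 μCi, 111 kBq) by lateral tail vein without anesthesia. Vehicle: ethanol diluted in saline with 1% Tween-80, final ethanol 9%, 0.22 μm filtered. +E2 groups received 60 μg unlabeled estradiol co-injected. Killed under ether at set times; tissues KCl-washed, blotted, weighed, gamma counted; %ID/g, mean with SE.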

Rattus norvegicus [3] = test: Biodistribution in fat of immature female rat after 5 hour administration of 3 micro Ci (111 kBq) in the absence of 60 microg estradiol; format: ADME, organism-based, Adipose tissue; conditions: in vivo; how it was run: as §1
Rattus norvegicus [4] = test: Biodistribution in blood of immature female rat after 1 hr administration of 3 micro Ci (111 kBq) in the absence of 60 microg estradiol; format: ADME, organism-based; conditions: in vivo; how it was run: as §1
Rattus norvegicus [5] = test: Biodistribution in thyroid of immature female rat after 1 hr administration of 3 micro Ci (111 kBq) in the absence of 60 microg estradiol; format: ADME, organism-based, Thyroid gland; conditions: in vivo; how it was run: as §2
Rattus norvegicus [6] = test: Biodistribution in kidney of immature female rat after 5 hour administration of 3 micro Ci (111 kBq) in the absence of 60 microg estradiol; format: ADME, organism-based; conditions: in vivo; how it was run: as §1
Rattus norvegicus [7] = test: Biodistribution in liver of immature female rat after 5 hour administration of 3 micro Ci (111 kBq) in the absence of 60 microg estradiol; format: ADME, organism-based; conditions: in vivo; how it was run: as §1
Rattus norvegicus [8] = test: Biodistribution in blood of immature female rat after 12 hour administration of 3 micro Ci (111 kBq) in the absence of 60 microg estradiol; format: ADME, organism-based; conditions: in vivo; how it was run: as §1
Rattus norvegicus [9] = test: Biodistribution in fat of immature female rat after 12 hour administration of 3 micro Ci (111 kBq) in the absence of 60 microg estradiol; format: ADME, organism-based, Adipose tissue; conditions: in vivo; how it was run: as §1
Rattus norvegicus [10] = test: Biodistribution in uterus / spleen, muscle, lungs of immature female rat after 3 hour administration of 3 micro Ci (111 kBq) in the absence of 60 microg estradiol; format: ADME, organism-based; conditions: in vivo
How it was run: (§3)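 Immature female Long Evans rats (21–24 days, 45–70 g), 3–5 per group, unanesthetized in retention cages, given 3 μCi (111 kBq) 125I-labeled steroid by lateral tail vein. Vehicle: ethanol diluted with saline containing 1% Tween-80, final ethanol 9%. +E2 group co-injected 60 μg unlabeled estradiol (1 h only). Killed under ether; tissues KCl-washed, weighed, gamma-counted. Output: %ID/g (mean, SE) and uterus to blood or nontarget (muscle, spleen, lungs) ratios.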

Rattus norvegicus [11] = test: Biodistribution in kidney of immature female rat after 1 hr administration of 3 micro Ci (111 kBq) in the absence of 60 microg estradiol; format: ADME, organism-based; conditions: in vivo; how it was run: as §1
Rattus norvegicus [12] = test: Biodistribution in thyroid of immature female rat after 12 hour administration of 3 micro Ci (111 kBq) in the absence of 60 microg estradiol; format: ADME, organism-based, Thyroid gland; conditions: in vivo; how it was run: as §2
Rattus norvegicus [13] = test: Biodistribution in spleen of immature female rat after 1 hr administration of 3 micro Ci (111 kBq) in the absence of 60 microg estradiol; format: ADME, organism-based; conditions: in vivo; how it was run: as §2
Rattus norvegicus [14] = test: Biodistribution in spleen of immature female rat after 5 hour administration of 3 micro Ci (111 kBq) in the absence of 60 microg estradiol; format: ADME, organism-based; conditions: in vivo; how it was run: as §2
Rattus norvegicus [15] = test: Biodistribution in uterus of immature female rat after 1 hr administration of 3 micro Ci (111 kBq) in the absence of 60 microg estradiol; format: ADME, organism-based; conditions: in vivo; how it was run: as §3
Rattus norvegicus [16] = test: Biodistribution in kidney of immature female rat after 3 hour administration of 3 micro Ci (111 kBq) in the absence of 60 microg estradiol; format: ADME, organism-based; conditions: in vivo; how it was run: as §1
Rattus norvegicus [17] = test: Biodistribution in muscle of immature female rat after 1 hr administration of 3 micro Ci (111 kBq) in the absence of 60 microg estradiol; format: ADME, organism-based, Muscle tissue; conditions: in vivo; how it was run: as §2
Rattus norvegicus [18] = test: Biodistribution in spleen of immature female rat after 12 hour administration of 3 micro Ci (111 kBq) in the absence of 60 microg estradiol; format: ADME, organism-based; conditions: in vivo; how it was run: as §2
Rattus norvegicus [19] = test: Biodistribution in uterus / blood of immature female rat after 1 hr administration of 3 micro Ci (111 kBq) in the presence of (+E2); format: ADME, organism-based; conditions: in vivo
How it was run: (§4)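 Same in vivo procedure: immature female Long Evans rats (21–24 days), three to five per group, 3 μCi (111 kBq) tracer i.v. via tail vein in 9% ethanol/saline/1% Tween-80, ± 60 μg estradiol co-injected at 1 h. Uterus %ID/g (gamma counting) divided by blood, or by nontarget organ (muscle, spleen, lungs), %ID/g to give ratios.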

Rattus norvegicus [20] = test: Biodistribution in uterus / blood of immature female rat after 5 hour administration of 3 micro Ci (111 kBq) in the absence of 60 microg estradiol; format: ADME, organism-based; conditions: in vivo; how it was run: as §4
Rattus norvegicus [21] = test: Biodistribution in fat of immature female rat after 1 hr administration of 3 micro Ci (111 kBq) in the presence of (+E2); format: ADME, organism-based, Adipose tissue; conditions: in vivo; how it was run: as §1
Rattus norvegicus [22] = test: Biodistribution in muscle of immature female rat after 3 hour administration of 3 micro Ci (111 kBq) in the absence of 60 microg estradiol; format: ADME, organism-based, Muscle tissue; conditions: in vivo; how it was run: as §2
Rattus norvegicus [23] = test: Biodistribution in lungs of immature female rat after 5 hour administration of 3 micro Ci (111 kBq) in the absence of 60 microg estradiol; format: ADME, organism-based, Lung; conditions: in vivo; how it was run: as §2
Rattus norvegicus [24] = test: Biodistribution in uterus / blood of immature female rat after 3 hour administration of 3 micro Ci (111 kBq) in the absence of 60 microg estradiol; format: ADME, organism-based; conditions: in vivo; how it was run: as §4
[25] = molecular target: Estrogen receptor (Mus musculus) (UniProt O08537+P19785); test: Relative binding affinity (RBA) against murine cytoplasmic estrogen receptor incubated at 0-4 degree Celsius for 18 hours; format: protein assay
How it was run: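 Competitive binding on murine uterine cytoplasmic extract with 20 nM [3H]estradiol and competitor steroids at 2 nM–20 μM, incubated 18 h at 0–4 °C. RBA = 100 × ratio of […] concentration giving 50% competition for specific binding. Mean of three experiments with SD.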

Rattus norvegicus [26] = test: Biodistribution in muscle of immature female rat after 12 hour administration of 3 micro Ci (111 kBq) in the absence of 60 microg estradiol; format: ADME, organism-based, Muscle tissue; conditions: in vivo; how it was run: as §2
Rattus norvegicus [27] = test: Biodistribution in thyroid of immature female rat after 3 hour administration of 3 micro Ci (111 kBq) in the absence of 60 microg estradiol; format: ADME, organism-based, Thyroid gland; conditions: in vivo; how it was run: as §2
Rattus norvegicus [28] = test: Biodistribution in lungs of immature female rat after 1 hr administration of 3 micro Ci (111 kBq) in the absence of 60 microg estradiol; format: ADME, organism-based, Lung; conditions: in vivo; how it was run: as §1
Rattus norvegicus [29] = test: Biodistribution in uterus / spleen, muscle, lungs of immature female rat after 1 hr administration of 3 micro Ci (111 kBq) in the presence of (+E2); format: ADME, organism-based; conditions: in vivo; how it was run: as §4
Rattus norvegicus [30] = test: Biodistribution in blood of immature female rat after 1 hr administration of 3 micro Ci (111 kBq) in the presence of (+E2); format: ADME, organism-based; conditions: in vivo; how it was run: as §1

Estrogen receptor (Mus musculus), sequence (O08537 whole entry, looked up): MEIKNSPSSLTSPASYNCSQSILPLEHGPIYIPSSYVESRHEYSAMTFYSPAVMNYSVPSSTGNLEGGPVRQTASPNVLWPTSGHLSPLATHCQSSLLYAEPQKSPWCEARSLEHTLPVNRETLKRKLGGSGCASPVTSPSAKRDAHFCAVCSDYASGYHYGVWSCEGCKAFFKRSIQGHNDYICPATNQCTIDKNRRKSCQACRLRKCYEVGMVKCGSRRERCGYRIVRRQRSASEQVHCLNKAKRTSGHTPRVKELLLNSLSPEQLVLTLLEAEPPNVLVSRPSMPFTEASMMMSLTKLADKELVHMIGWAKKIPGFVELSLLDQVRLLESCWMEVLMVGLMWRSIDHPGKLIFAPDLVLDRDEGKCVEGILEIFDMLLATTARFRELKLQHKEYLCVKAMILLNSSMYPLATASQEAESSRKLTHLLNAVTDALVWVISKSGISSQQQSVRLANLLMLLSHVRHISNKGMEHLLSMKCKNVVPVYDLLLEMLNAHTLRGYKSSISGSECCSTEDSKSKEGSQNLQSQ
Estrogen receptor (Mus musculus), sequence (P19785 whole entry, looked up): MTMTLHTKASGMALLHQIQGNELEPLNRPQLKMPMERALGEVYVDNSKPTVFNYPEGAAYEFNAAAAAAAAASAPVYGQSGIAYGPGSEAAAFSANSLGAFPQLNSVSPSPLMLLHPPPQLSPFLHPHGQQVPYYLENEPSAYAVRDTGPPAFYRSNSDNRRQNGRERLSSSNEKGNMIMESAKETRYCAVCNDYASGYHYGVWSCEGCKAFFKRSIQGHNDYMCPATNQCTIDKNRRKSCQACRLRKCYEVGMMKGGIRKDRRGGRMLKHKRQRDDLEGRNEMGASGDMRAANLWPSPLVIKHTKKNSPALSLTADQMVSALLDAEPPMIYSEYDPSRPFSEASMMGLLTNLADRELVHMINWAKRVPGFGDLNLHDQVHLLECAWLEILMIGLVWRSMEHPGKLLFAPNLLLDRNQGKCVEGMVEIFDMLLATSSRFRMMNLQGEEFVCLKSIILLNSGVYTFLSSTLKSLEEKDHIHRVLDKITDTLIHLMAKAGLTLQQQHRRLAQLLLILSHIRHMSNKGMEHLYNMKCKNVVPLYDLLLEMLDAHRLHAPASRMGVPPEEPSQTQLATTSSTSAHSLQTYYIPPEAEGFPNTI

Row | Structure (SMILES) | ID/g (Rattus norvegicus [1]) | ID/g (Rattus norvegicus [2]) | ID/g (Rattus norvegicus [3]) | ID/g (Rattus norvegicus [4]) | ID/g (Rattus norvegicus [5]) | ID/g (Rattus norvegicus [6]) | ID/g (Rattus norvegicus [7]) | ID/g (Rattus norvegicus [8]) | ID/g (Rattus norvegicus [9]) | Uterus to nontarget tissue (spleen, muscle, lungs) uptake ratio (Rattus norvegicus [10]) | ID/g (Rattus norvegicus [11]) | ID/g (Rattus norvegicus [12]) | ID/g (Rattus norvegicus [13]) | ID/g (Rattus norvegicus [14]) | ID/g (Rattus norvegicus [15]) | ID/g (Rattus norvegicus [16]) | ID/g (Rattus norvegicus [17]) | ID/g (Rattus norvegicus [18]) | uterus/blood %ID/g ratio (Rattus norvegicus [19]) | RBA [25] | further results
1 | CO[C@H]1C[C@@]2(C)[C@@H](CC[C@@]2(O)/C=C\I)[C@@H]2CCc3c(ccc(O)c3F)[C@H]21 | 1.43% | 0.37% | 0.75% | 0.66% | 551% | 1.08% | 1.42% | 0.25% | 0.47% | 11.77% | 1.64% | 4651% | 2.04% | 0.66% | 6.87% | 1.08% | 0.66% | 0.7% | 1.3% | 37.9 | uterus to blood ratio (Rattus norvegicus [20]): 20.08%; ID/g (Rattus norvegicus [21]): 1.82%; ID/g (Rattus norvegicus [22]): 0.48%; ID/g (Rattus norvegicus [23]): 0.51%; uterus to blood %ID/g ratio (unitless) (Rattus norvegicus [24]): 13.35%; ID/g (Rattus norvegicus [26]): 0.27%; ID/g (Rattus norvegicus [27]): 1446%; ID/g (Rattus norvegicus [28]): 0.84%; uterus-to-nontarget tissue uptake ratio (Rattus norvegicus [29]): 1.11%
2 | C[C@]12CC[C@@H]3c4ccc(O)c(F)c4CC[C@H]3[C@@H]1CC[C@@]2(O)/C=C/I | 2.97% | 0.1% | 1.67% | 0.78% | 71.61% | 0.26% | 1.21% | 0.16% | 0.3% | 11.38% | 0.93% | 385% | 0.59% | 0.17% | 3.75% | 0.59% | 0.46% | 0.1% | 1.02% | 55.9 | uterus to blood ratio (Rattus norvegicus [20]): 9.01%; ID/g (Rattus norvegicus [21]): 1.14%; ID/g (Rattus norvegicus [22]): 0.31%; ID/g (Rattus norvegicus [23]): 0.28%; uterus to blood %ID/g ratio (unitless) (Rattus norvegicus [24]): 4.56%; ID/g (Rattus norvegicus [30]): 0.81%; ID/g (Rattus norvegicus [26]): 0.06%; ID/g (Rattus norvegicus [27]): 128%; ID/g (Rattus norvegicus [28]): 0.89%; uterus-to-nontarget tissue uptake ratio (Rattus norvegicus [29]): 1.17%
3 | CO[C@H]1C[C@@]2(C)[C@@H](CC[C@@]2(O)/C=C/I)[C@@H]2CCc3c(ccc(O)c3F)[C@H]21 |  |  |  |  |  |  |  |  |  |  |  |  |  |  |  |  |  |  |  | 27.7 | 
